The source of these data is article PMC7032160 (Asian Journal of Pharmaceutical Sciences, 2017).

The nature of series [1]: Pharmacokinetic study in rats after oral administration of JDR or gemcitabine. The series is classed as in vivo. The note with it: male, Wistar, rat, plasma, 50 mg/kg. Put shortly: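 Twelve male Wistar rats (180–220 g) were fasted 12 h and randomized into two groups (n = 6). Each received one oral dose: prodrug at gemcitabine-equivalent 50 mg/kg or parent drug 50 mg/kg. Blood was drawn at 0.083–48 h (prodrug) or 0.25–24 h (parent) into heparinized THU-treated tubes and spun 3000 × g 15 min; plasma was kept at −80 °C. Analysis was UPLC–MS/MS MRM, with noncompartmental parameters.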

Series [2] is classed as in vitro ADME, rat. To be noted: for Concentration founded: n = 3. Put shortly:
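QC samples (n = 3) were spiked into THU-pretreated rat plasma at low, mid and high levels: 15, 125, 3200 ng/ml prodrug and 12, 125, 3200 ng/ml parent drug. 50 µl plasma was protein-precipitated with methanol plus didanosine IS and centrifuged. Extracts were held in the autosampler at 10 °C for 8 h before UPLC–MS/MS. Read-outs were found concentration and relative error.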

Like-named read-outs stand apart in the source and are kept apart here.

On to `Nc1ccn([C@@H]2O[C@H](CO)[C@@H](O)C2(F)F)c(=O)n1` [Gemcitabine], for which the concentration in series [1] peaked (Cmax) at 1180 ± 47.1 ng/mL. Also, the Tmax in series [1] stood at 1.5 ± 0.9 h. The same compound showed a half-life in series [1] of 2.61 ± 1.1 h. Besides, the RE% in series [2] (autosampler rack at 10 °C for 8 h, High QC) is recorded as −6.4%; in series [2] (autosampler rack at 10 °C for 8 h, Low QC) it was 0.9%; in series [2] (autosampler rack at 10 °C for 8 h, Mid QC), 9.1%; in series [2] (rat plasma, bench-top (20 °C for 1 h), High QC), −8.9%; in series [2] (rat plasma, bench-top (20 °C for 1 h), Low QC) it was −4.8%; in series [2] (rat plasma, bench-top (20 °C for 1 h), Mid QC), 7.8%. The RE% in series [2] (rat plasma, freezing at -80 °C for 2 months, High QC) was −0.1%; in series [2] (rat plasma, freezing at -80 °C for 2 months, Low QC) it was −2.1%; in series [2] (rat plasma, freezing at -80 °C for 2 months, Mid QC) it was 4.3%; in series [2] (rat plasma, three freeze/thaw cycles (-80 to 20 °C), High QC), −7.3%; in series [2] (rat plasma, three freeze/thaw cycles (-80 to 20 °C), Low QC), −2.0%; in series [2] (rat plasma, three freeze/thaw cycles (-80 to 20 °C), Mid QC), 7.4%. Moreover, the Concentration founded worked out at 2915.15 ± 95.7 ng/mL in series [2] (rat plasma, bench-top (20 °C for 1 h), High QC (added 3200.00 ng/ml)); 134.78 ± 1.6 ng/mL in series [2] (rat plasma, bench-top (20 °C for 1 h), Mid QC (added 125.00 ng/ml)); 130.38 ± 10.6 ng/mL in series [2] (rat plasma, freezing at -80 °C for 2 months, Mid QC (added 125.00 ng/ml)).

In general, Cmax refers to the peak of the concentration-time curve. The Tmax is the time at which the peak concentration occurs. One may read the half-life as the time needed for the level to fall by half in the phase considered. The low end stands for rapid decline, the high end for slow decline.
